Measurements taken from ChEMBL document CHEMBL1152300, “Ligand specificity of constitutive androstane receptor as probed by induced-fit docking and mutagenesis” (J Med Chem, 2008).

Tests used:
Assay type in all cases: cell-based
[1] = biological target: Nuclear receptor subfamily 1 group I member 3 (Mus musculus, UniProt O35627, L353A); assay: Decrease in mouse CAR L353A mutant activation expressed in HEK293 cells at 1 uM by mammalian one-hybrid assay; conditions: read-out: Activity
How it was run: (§1)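 GAL4 DBD fused to mouse CAR LBD (residues 118-358), wild type or point mutant, cotransfected with UASx4-tk-luc reporter and pCMVβ into HEK293 cells. Cells cultured with DMSO (0.1% v/v) or compound (final 1, 2 or 10 µM). Lysed 24 h post-transfection. Luciferase normalized to β-galactosidase, expressed relative to empty GAL4 vector (=1.0). Mean ± SD, three independent experiments.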

[2] = biological target: Nuclear receptor subfamily 1 group I member 3 (Mus musculus, UniProt O35627, L212A); assay: Activation of mouse CAR L212A mutant expressed in HEK293 cells at 1 uM by mammalian one-hybrid assay; conditions: hek293, 1 µM; how it was run: as §1
[3] = biological target: Nuclear receptor subfamily 1 group I member 3 (Mus musculus, UniProt O35627, T350A); assay: Decrease in steroid receptor coactivator 1 binding to mouse CAR T350A mutant […] at 1 uM by yeast two-hybrid assay; conditions: read-out: Activity
How it was run: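 Yeast expressing wild-type or mutant mouse CAR LBD plus SRC-1, selected on SD plates lacking leucine and tryptophan. Pooled colonies treated with DMSO or compound for 3.5 h. β-Galactosidase activity normalized to cell density. Reference is wild-type CAR + SRC-1 with DMSO (=100). Mean ± SD of two independent determinations, each in triplicate.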

[4] = biological target: Nuclear receptor subfamily 1 group I member 3 (Mus musculus, UniProt O35627, S251L); assay: Decrease in mouse CAR S251L mutant activation expressed in HEK293 cells at 2 uM by mammalian one-hybrid assay; conditions: read-out: Activity
How it was run: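 GAL4-DBD fused to mouse CAR LBD (residues 118-358), wild-type or point mutant, cotransfected with UASx4-tk-luc reporter and pCMVβ into HEK293 cells. Cells were exposed to final 1 µM, 2 µM or 10 µM test chemical, or 0.1% v/v DMSO, for 24 h after transfection. Luciferase was normalized to β-galactosidase and set against empty GAL4 vector (=1.0). Mean ± standard deviation, three independent experiments.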

Sequence of Nuclear receptor subfamily 1 group I member 3 (Mus musculus, UniProt O35627, T350A) (O35627 whole entry T350A, the tested form may be a part): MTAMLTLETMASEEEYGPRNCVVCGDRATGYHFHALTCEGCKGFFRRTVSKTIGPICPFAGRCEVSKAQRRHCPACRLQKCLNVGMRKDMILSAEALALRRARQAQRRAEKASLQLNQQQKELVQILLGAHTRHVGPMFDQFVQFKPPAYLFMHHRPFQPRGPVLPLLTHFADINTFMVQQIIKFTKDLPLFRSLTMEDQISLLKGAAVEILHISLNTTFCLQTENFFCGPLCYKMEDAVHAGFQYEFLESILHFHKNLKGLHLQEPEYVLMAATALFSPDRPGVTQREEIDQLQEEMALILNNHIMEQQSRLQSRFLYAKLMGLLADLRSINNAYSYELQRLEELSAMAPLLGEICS
Sequence of Nuclear receptor subfamily 1 group I member 3 (Mus musculus, UniProt O35627, L353A) (O35627 whole entry L353A, the tested form may be a part): as the sequence (O35627 whole entry T350A, the tested form may be a part) above, with A350T, L353A counted along it
Sequence of Nuclear receptor subfamily 1 group I member 3 (Mus musculus, UniProt O35627, S251L) (O35627 whole entry S251L, the tested form may be a part): as the sequence (O35627 whole entry T350A, the tested form may be a part) above, with S251L, A350T counted along it
Sequence of Nuclear receptor subfamily 1 group I member 3 (Mus musculus, UniProt O35627, L212A) (O35627 whole entry L212A): as the sequence (O35627 whole entry T350A, the tested form may be a part) above, with L212A, A350T counted along it

Row | inhibition at 2 µM [4] [%] | SMILES | inhibition at 1 µM [1] [%] | Activity [2] [%] | inhibition at 1 µM [3] [%]
1 | – | Clc1cnc(Oc2ccc(Oc3ncc(Cl)cc3Cl)cc2)c(Cl)c1 | 50 | < 50 | ≥ 50
2 | < 50 | Clc1ccccc1C(c1ccccc1)(c1ccccc1)n1ccnc1 [CLOTRIMAZOLE] | – | – | –
